Measurements from ChEMBL document CHEMBL3856284, “Discovery, design and synthesis of 6H-anthra[1,9-cd]isoxazol-6-one scaffold as G9a inhibitor through a combination of shape-based virtual screening and structure-based molecular modification” (Bioorg Med Chem, 2016).

Key:
[1] = Antiproliferative activity against human HepG2 cells assessed as inhibition of cell viability after 72 hrs by MTT assay; assay type: functional, cell-based; details: HepG2, 72 h
[2] = Antiproliferative activity against human HCT116 cells assessed as inhibition of cell viability after 72 hrs by MTT assay; assay type: functional, cell-based; details: HCT-116, 72 h
[3] = biological target: T1, Histone-lysine N-methyltransferase EHMT2 (Homo sapiens, UniProt Q96KQ7); experiment: Inhibition of G9a (unknown origin) using biotinylated-histone H3 (1 to 21 residues)/S-adenosyl-methionine as substrate/methyl donor after 3 hrs by AlphaScreen assay
T1 sequence (Q96KQ7 whole entry): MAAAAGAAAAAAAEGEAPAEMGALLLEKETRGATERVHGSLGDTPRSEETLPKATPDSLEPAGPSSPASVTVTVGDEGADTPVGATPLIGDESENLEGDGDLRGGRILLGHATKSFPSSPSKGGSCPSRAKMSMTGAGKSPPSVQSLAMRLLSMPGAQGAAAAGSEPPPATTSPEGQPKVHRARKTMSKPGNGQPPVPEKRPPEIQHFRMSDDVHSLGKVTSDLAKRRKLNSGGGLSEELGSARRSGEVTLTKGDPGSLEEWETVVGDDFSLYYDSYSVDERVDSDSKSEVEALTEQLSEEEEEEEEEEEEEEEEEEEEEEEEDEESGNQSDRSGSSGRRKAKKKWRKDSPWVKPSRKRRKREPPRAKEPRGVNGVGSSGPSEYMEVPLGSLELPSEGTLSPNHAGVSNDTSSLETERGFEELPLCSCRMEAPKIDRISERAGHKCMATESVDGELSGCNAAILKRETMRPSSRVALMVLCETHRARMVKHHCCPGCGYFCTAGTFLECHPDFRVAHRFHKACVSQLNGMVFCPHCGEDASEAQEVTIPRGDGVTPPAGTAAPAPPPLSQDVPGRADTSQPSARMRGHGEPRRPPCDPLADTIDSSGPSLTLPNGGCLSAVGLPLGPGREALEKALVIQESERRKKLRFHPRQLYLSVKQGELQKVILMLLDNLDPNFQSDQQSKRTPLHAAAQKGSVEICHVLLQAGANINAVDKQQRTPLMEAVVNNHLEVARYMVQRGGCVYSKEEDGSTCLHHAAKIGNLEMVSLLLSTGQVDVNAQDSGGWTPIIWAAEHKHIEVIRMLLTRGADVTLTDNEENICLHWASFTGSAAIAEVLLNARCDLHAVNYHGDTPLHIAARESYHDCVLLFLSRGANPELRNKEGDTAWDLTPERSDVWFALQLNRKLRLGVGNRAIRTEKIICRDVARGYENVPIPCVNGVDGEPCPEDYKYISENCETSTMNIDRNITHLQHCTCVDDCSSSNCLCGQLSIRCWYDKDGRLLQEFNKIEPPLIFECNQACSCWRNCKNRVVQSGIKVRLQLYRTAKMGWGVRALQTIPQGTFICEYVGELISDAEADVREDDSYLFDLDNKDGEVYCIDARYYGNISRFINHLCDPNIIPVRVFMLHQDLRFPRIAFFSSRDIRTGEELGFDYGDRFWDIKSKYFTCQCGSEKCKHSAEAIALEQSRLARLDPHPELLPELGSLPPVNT
Procedure, shortened: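 AlphaScreen G9a assay. Compounds were first screened at 10 µM. IC50 came from concentration-response curves of ten escalating concentrations (0.1 nM–10 µM), using two independent experiments, reported as mean ± SD.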

[4] = Antiproliferative activity against human MCF7 cells assessed as inhibition of cell viability after 72 hrs by MTT assay; assay type: functional, cell-based; details: MCF7, 72 h
[5] = biological target: T1, Histone-lysine N-methyltransferase EHMT2; experiment: Inhibition of G9a (unknown origin)

Compound	IC50 [1]	IC50 [2]	IC50 [3]	IC50 [4]	EC50 [5]
O=C1c2ccccc2-c2onc3c(N4CCCC4)cc(NCCN4CCCC4)c1c23	24.9 µM	7.46 µM	1.22 µM	10.8 µM	–
COc1ccc(Nc2cc(N3CCN(C)CC3)c3noc4c3c2C(=O)c2ccccc2-4)cc1	> 200 µM	140 µM	39.2 µM	> 200 µM	–
CCN1CCN(c2cc(Nc3ccccc3F)c3c4c(onc24)-c2ccccc2C3=O)CC1	> 200 µM	> 200 µM	–	> 200 µM	–
CN1CCCN(c2cc(NCCN3CCCCC3)c3c4c(onc24)-c2ccccc2C3=O)CC1	6.21 µM	3.96 µM	2.49 µM	5.08 µM	–
O=C1c2ccccc2-c2onc3c(N4CCN(c5ccccc5)CC4)cc(NCCN4CCCC4)c1c23	10.8 µM	4.28 µM	3.22 µM	3.77 µM	–
CN(C)CCNc1cc(N(C)C)c2noc3c2c1C(=O)c1ccccc1-3	12.3 µM	30.7 µM	3.47 µM	16.6 µM	–
CN(C)CCNc1cc(N2CCCCC2)c2noc3c2c1C(=O)c1ccccc1-3	15.6 µM	25.4 µM	3.75 µM	10.3 µM	–
CN(C)c1cc(NCCCN2CCCC2)c2c3c(onc13)-c1ccccc1C2=O	16.9 µM	11.3 µM	2.98 µM	8.61 µM	–
CN(C)c1cc(NCCN2CCCC2)c2c3c(onc13)-c1ccccc1C2=O	24.9 µM	6.99 µM	3.87 µM	28 µM	–
CCN1CCN(c2cc(NCCN3CCCC3)c3c4c(onc24)-c2ccccc2C3=O)CC1	8.32 µM	4.34 µM	3.48 µM	20.8 µM	–
COc1cc2c(NC3CCN(C(C)C)CC3)nc(C3CCCCC3)nc2cc1OCCCN1CCCC1	3.7 µM	3.35 µM	–	6.99 µM	–
CN1CCN(c2cc(NCCN3CCCC3)c3c4c(onc24)-c2ccccc2C3=O)CC1	27.8 µM	6.23 µM	6.89 µM	13.9 µM	–
CN(C)CCNc1cc(N2CCCC2)c2noc3c2c1C(=O)c1ccccc1-3	20.5 µM	52.9 µM	5.97 µM	17.6 µM	–
COC(=O)c1ccc2c(c1)nc(NC(=O)c1ccccc1)n2CCCc1ccccc1	–	–	–	–	5 µM
CCN1CCN(c2cc(Nc3ccc(OC)cc3)c3c4c(onc24)-c2ccccc2C3=O)CC1	> 200 µM	> 200 µM	–	> 200 µM	–
COc1ccc(Nc2cc(N3CCCC3)c3noc4c3c2C(=O)c2ccccc2-4)cc1	66.7 µM	> 200 µM	–	> 200 µM	–
O=C1c2ccccc2-c2onc3c(N4CCN(c5ccccc5)CC4)cc(NCCN4CCCCC4)c1c23	10.4 µM	5.32 µM	2.68 µM	1.22 µM	–
CN1CCN(c2cc(NCCN3CCCCC3)c3c4c(onc24)-c2ccccc2C3=O)CC1	8.34 µM	4.56 µM	1.87 µM	8.37 µM	–
CN(C)CCNc1cc(N2CCN(c3ncccn3)CC2)c2noc3c2c1C(=O)c1ccccc1-3	9.14 µM	4.39 µM	3.84 µM	4.31 µM	–
O=C1c2ccccc2-c2onc3c(N4CCN(c5ncccn5)CC4)cc(NCCN4CCCC4)c1c23	3.1 µM	3.36 µM	4.57 µM	4.06 µM	–
CCN1CCN(c2cc(Nc3ccc(C)cc3)c3c4c(onc24)-c2ccccc2C3=O)CC1	> 200 µM	> 200 µM	–	> 200 µM	–
CN(C)CCNc1cc(N2CCN(C)CC2)c2noc3c2c1C(=O)c1ccccc1-3	28.6 µM	18.2 µM	4.84 µM	10.8 µM	–
CN1CCCN(c2cc(NCCN3CCCC3)c3c4c(onc24)-c2ccccc2C3=O)CC1	9.35 µM	3.2 µM	3.96 µM	8.26 µM	–
